ChEMBL document CHEMBL1122378, “Antiallergic agents. 2. N-(1H-tetrazol-5-yl)-6-phenyl-2-pyridinecarboxamides” (1983)

What was measured:
Assay type in all cases: functional
Rattus norvegicus [1] = assay: Antiallergic activity against passive cutaneous anaphylaxis (PCA) in male Sprague-Dawley rats after 10.0 mg/kg oral administration;not statistically significant
How it was run: (§1)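 IgE antiserum raised in male Sprague-Dawley rats (ca. 200 g) by immunization with Ascaris suum extract (2 then 0.2 mg protein), bled 2 weeks after the second dose. Recipients got 0.05 mL diluted antiserum intracutaneously on the back. Blued area (product of two diameters) was read at 30 min.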

Rattus norvegicus [2] = assay: Antiallergic activity against passive cutaneous anaphylaxis (PCA) in male Sprague-Dawley rats after 3.0 mg/kg oral administration; how it was run: as §1
Rattus norvegicus [3] = assay: Antiallergic activity against passive cutaneous anaphylaxis (PCA) in male Sprague-Dawley rats after 10.0 mg/kg oral administration;p<0.1; how it was run: as §1
Rattus norvegicus [4] = assay: Antiallergic activity against passive cutaneous anaphylaxis (PCA) in male Sprague-Dawley rats after 3.0 mg/kg oral administration;not statistically significant; how it was run: as §1
Rattus norvegicus [5] = assay: Antiallergic activity against passive cutaneous anaphylaxis (PCA) in male Sprague-Dawley rats after 0.3 mg/kg oral administration;p<0.1; how it was run: as §1
Rattus norvegicus [6] = assay: Antiallergic activity against passive cutaneous anaphylaxis (PCA) in male Sprague-Dawley rats after 1.0 mg/kg oral administration; how it was run: as §1
Rattus norvegicus [7] = assay: Antiallergic activity against passive cutaneous anaphylaxis (PCA) in male Sprague-Dawley rats after 3.0 mg/kg oral administration;p<0.1.; how it was run: as §1
Rattus norvegicus [8] = assay: Inhibition of passive cutaneous anaphylaxis in male Sprague-Dawley rats following 10 mg/kg p.o. administration.; conditions: route oral; how it was run: as §1
Rattus norvegicus [9] = assay: Inhibition of passive cutaneous anaphylaxis in male Sprague-Dawley rats following 1 mg/kg p.o. administration; Not significant.; conditions: route oral; how it was run: as §1
Rattus norvegicus [10] = assay: Antiallergic activity against passive cutaneous anaphylaxis (PCA) in male Sprague-Dawley rats after 3.0 mg/kg oral administration;p<0.1; how it was run: as §1
Rattus norvegicus [11] = assay: Antiallergic activity against passive cutaneous anaphylaxis (PCA) in male Sprague-Dawley rats after 1.0 mg/kg oral administration;p<0.1; how it was run: as §1
Rattus norvegicus [12] = assay: Antiallergic activity against passive cutaneous anaphylaxis (PCA) in male Sprague-Dawley rats after 0.3 mg/kg oral administration; how it was run: as §1
Rattus norvegicus [13] = assay: Inhibition of passive cutaneous anaphylaxis in male Sprague-Dawley rats following 0.3 mg/kg p.o. administration; Not significant.; conditions: route oral; how it was run: as §1

## COc1cc(C(=O)Nc2nn[nH]n2)nc(-c2cc(OC)c(OC)c(OC)c2)c1
Rattus norvegicus [1]
  inhibition in vivo at 10 mg/kg: 25%
Rattus norvegicus [2]
  inhibition in vivo at 3 mg/kg: 0%

## Cc1ccc(-c2cc(Cl)cc(C(=O)Nc3nn[nH]n3)n2)cc1C
Rattus norvegicus [3]
  inhibition in vivo at 10 mg/kg: 58%
Rattus norvegicus [4]
  inhibition in vivo at 3 mg/kg: 32%

## COc1cc(C(=O)Nc2nn[nH]n2)nc(-c2ccc([N+](=O)[O-])cc2)c1
Rattus norvegicus [1]
  inhibition in vivo at 10 mg/kg: 6%

## COc1cc(-c2cccc(C(=O)Nc3nn[nH]n3)n2)cc(OC)c1OC
Rattus norvegicus [1]
  inhibition in vivo at 10 mg/kg: 45%
Rattus norvegicus [4]
  inhibition in vivo at 3 mg/kg: 15%

## CCc1ccc(-c2cc(Cl)cc(C(=O)Nc3nn[nH]n3)n2)cc1
Rattus norvegicus [5]
  inhibition in vivo at 0.3 mg/kg: 13%
Rattus norvegicus [6]
  inhibition in vivo at 1 mg/kg: 49%
Rattus norvegicus [2]
  inhibition in vivo at 3 mg/kg: 100%

## COc1cc(C(=O)Nc2nn[nH]n2)nc(-c2ccccc2Cl)c1
Rattus norvegicus [1]
  inhibition in vivo at 10 mg/kg: 17%

## CCCc1cc(C(=O)Nc2nn[nH]n2)nc(-c2ccccc2)c1
Rattus norvegicus [7]
  inhibition in vivo at 3 mg/kg: 22%
Rattus norvegicus [8]
  inhibition in vivo at 10 mg/kg: 85%

## Cc1cc(C(=O)Nc2nn[nH]n2)nc(-c2cccc(N)c2)c1
Rattus norvegicus [9]
  inhibition in vivo at 1 mg/kg: 29%
Rattus norvegicus [10]
  inhibition in vivo at 3 mg/kg: 50%

## COc1cc(C(=O)Nc2nn[nH]n2)nc(-c2ccc(OC)c(OC)c2)c1
Rattus norvegicus [9]
  inhibition in vivo at 1 mg/kg: 18%
Rattus norvegicus [10]
  inhibition in vivo at 3 mg/kg: 62%
Rattus norvegicus [8]
  inhibition in vivo at 10 mg/kg: 51%

## CCCOc1cc(C(=O)Nc2nn[nH]n2)nc(-c2ccccc2)c1
Rattus norvegicus [11]
  inhibition in vivo at 1 mg/kg: 27%
Rattus norvegicus [2]
  inhibition in vivo at 3 mg/kg: 100%
Rattus norvegicus [12]
  inhibition in vivo at 0.3 mg/kg: 0%

## O=C(Nc1nn[nH]n1)c1cccc(-c2ccccc2)n1
Rattus norvegicus [11]
  inhibition in vivo at 1 mg/kg: 36%
Rattus norvegicus [2]
  inhibition in vivo at 3 mg/kg: 74%
Rattus norvegicus [8]
  inhibition in vivo at 10 mg/kg: 81%

## CC(C)Cc1cc(C(=O)Nc2nn[nH]n2)nc(-c2ccccc2)c1
Rattus norvegicus [1]
  inhibition in vivo at 10 mg/kg: 11%

## CCCCc1ccc(-c2cc(CC(C)C)cc(C(=O)Nc3nn[nH]n3)n2)cc1
Rattus norvegicus [1]
  inhibition in vivo at 10 mg/kg: 13%
Rattus norvegicus [4]
  inhibition in vivo at 3 mg/kg: 3%

## COc1cc(C(=O)Nc2nn[nH]n2)nc(-c2ccc(N)cc2)c1
Rattus norvegicus [5]
  inhibition in vivo at 0.3 mg/kg: 12%
Rattus norvegicus [11]
  inhibition in vivo at 1 mg/kg: 50%

## Nc1cccc(-c2cccc(C(=O)Nc3nn[nH]n3)n2)c1
Rattus norvegicus [3]
  inhibition in vivo at 10 mg/kg: 57%
Rattus norvegicus [2]
  inhibition in vivo at 3 mg/kg: 0%

## Cc1ccc(-c2cc(C(C)C)cc(C(=O)Nc3nn[nH]n3)n2)cc1
Rattus norvegicus [9]
  inhibition in vivo at 1 mg/kg: 20%
Rattus norvegicus [10]
  inhibition in vivo at 3 mg/kg: 42%

## COc1cc(C(=O)Nc2nn[nH]n2)nc(-c2cccc(N)c2)c1
Rattus norvegicus [11]
  inhibition in vivo at 1 mg/kg: 27%
Rattus norvegicus [3]
  inhibition in vivo at 10 mg/kg: 58%
Rattus norvegicus [2]
  inhibition in vivo at 3 mg/kg: 41%

## COc1ccc(-c2cc(C)cc(C(=O)Nc3nn[nH]n3)n2)cc1
Rattus norvegicus [3]
  inhibition in vivo at 10 mg/kg: 52%
Rattus norvegicus [2]
  inhibition in vivo at 3 mg/kg: 43%

## CCCCc1ccc(-c2cc(C)cc(C(=O)Nc3nn[nH]n3)n2)cc1
Rattus norvegicus [11]
  inhibition in vivo at 1 mg/kg: 42%
Rattus norvegicus [2]
  inhibition in vivo at 3 mg/kg: 67%
Rattus norvegicus [13]
  inhibition in vivo at 0.3 mg/kg: 17%

## CCc1ccc(-c2cc(C)cc(C(=O)Nc3nn[nH]n3)n2)cc1
Rattus norvegicus [7]
  inhibition in vivo at 3 mg/kg: 35%
Rattus norvegicus [8]
  inhibition in vivo at 10 mg/kg: 100%

## COc1cc(C(=O)Nc2nn[nH]n2)nc(-c2ccc(C(C)(C)C)cc2)c1
Rattus norvegicus [9]
  inhibition in vivo at 1 mg/kg: 29%
Rattus norvegicus [10]
  inhibition in vivo at 3 mg/kg: 68%

## Cc1ccc(-c2cc(C)cc(C(=O)Nc3nn[nH]n3)n2)cc1
Rattus norvegicus [6]
  inhibition in vivo at 1 mg/kg: 80%
Rattus norvegicus [2]
  inhibition in vivo at 3 mg/kg: 100%
Rattus norvegicus [12]
  inhibition in vivo at 0.3 mg/kg: 51%

## COc1cc(C(=O)Nc2nn[nH]n2)nc(-c2ccccc2OC)c1
Rattus norvegicus [5]
  inhibition in vivo at 0.3 mg/kg: 35%
Rattus norvegicus [9]
  inhibition in vivo at 1 mg/kg: 41%
Rattus norvegicus [2]
  inhibition in vivo at 3 mg/kg: 68%

## CCOc1cc(C(=O)Nc2nn[nH]n2)nc(-c2ccccc2)c1
Rattus norvegicus [9]
  inhibition in vivo at 1 mg/kg: 29%
Rattus norvegicus [10]
  inhibition in vivo at 3 mg/kg: 51%

## Cc1cc(C(=O)Nc2nn[nH]n2)nc(-c2ccc(N)cc2)c1
Rattus norvegicus [5]
  inhibition in vivo at 0.3 mg/kg: 54%
Rattus norvegicus [6]
  inhibition in vivo at 1 mg/kg: 75%
Rattus norvegicus [2]
  inhibition in vivo at 3 mg/kg: 100%

## O=C(Nc1nn[nH]n1)c1cc(Cl)cc(-c2ccc([N+](=O)[O-])cc2)n1
Rattus norvegicus [1]
  inhibition in vivo at 10 mg/kg: 48%
Rattus norvegicus [4]
  inhibition in vivo at 3 mg/kg: 23%

## O=C(Nc1nn[nH]n1)c1cc(Cl)cc(-c2ccc(Cl)cc2)n1
Rattus norvegicus [3]
  inhibition in vivo at 10 mg/kg: 63%
Rattus norvegicus [2]
  inhibition in vivo at 3 mg/kg: 11%

## CCc1ccc(-c2cccc(C(=O)Nc3nn[nH]n3)n2)cc1
Rattus norvegicus [5]
  inhibition in vivo at 0.3 mg/kg: 14%
Rattus norvegicus [9]
  inhibition in vivo at 1 mg/kg: 39%

## Cc1ccccc1-c1cc(Cl)cc(C(=O)Nc2nn[nH]n2)n1
Rattus norvegicus [1]
  inhibition in vivo at 10 mg/kg: 24%
